Data published in ChEMBL document CHEMBL1140708, “Synthesis and in vivo evaluation of halogenated N,N-dimethyl-2-(2'-amino-4'-hydroxymethylphenylthio)benzylamine derivatives as PET serotonin transporter ligands” (J Med Chem, 2008).

Columns and labels:
Thalamus [1] = assay: Drug uptake in cynomolgus monkey thalamus in presence of citalopram after 115 mins; format: ADME, tissue-based, Macaca fascicularis; conditions: in vivo
Outline: (§1)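 Chase microPET scans in the same male cynomolgus monkey after i.v. 11C radiotracer (6.90–18.10 mCi). R,S-citalopram·HBr, 1.5 mg/kg, was given i.v. as a 30 s bolus at 45 min (ratios at 45 and 85 min) or 60 min (ratios at 55 and 115 min) post-tracer. Value is the region-to-cerebellum activity ratio before and after citalopram.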

Caudate [2] = assay: Drug uptake in cynomolgus monkey caudate after 55 mins; format: ADME, tissue-based, Macaca fascicularis, Caudate nucleus; conditions: in vivo; outline: as §1
[3] = Partition coefficient, log P at pH 7.4; format: physicochemical; conditions: octanol/water
Outline: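 Each 11C-labelled radiotracer was partitioned between 1-octanol and 0.02 M phosphate buffer at pH 7.4.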

Midbrain [4] = assay: Drug uptake in cynomolgus monkey midbrain after 55 mins; format: ADME, tissue-based, Macaca fascicularis; conditions: in vivo; outline: as §1
Putamen [5] = assay: Drug uptake in cynomolgus monkey putamen after 55 mins; format: ADME, tissue-based, Macaca fascicularis; conditions: in vivo; outline: as §1
Midbrain [6] = assay: Drug uptake in cynomolgus monkey midbrain in presence of citalopram after 115 mins; format: ADME, tissue-based, Macaca fascicularis; conditions: in vivo; outline: as §1
Occipital cortex [7] = assay: Drug uptake in cynomolgus monkey occipital cortex in presence of citalopram after 115 mins; format: ADME, tissue-based, Macaca fascicularis; conditions: in vivo; outline: as §1
Occipital cortex [8] = assay: Drug uptake in cynomolgus monkey occipital cortex after 85 mins; format: ADME, tissue-based, Macaca fascicularis; conditions: in vivo
Outline: (§2)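 Baseline microPET (Concorde P4) scans in one anesthetized adult male cynomolgus monkey (7.50–8.35 kg) after i.v. radiotracer. Attenuation correction used a 68Ge transmission scan; OSEM reconstruction, 3 mm resolution. Value is the region-of-interest to cerebellum activity ratio at 85 min post-injection.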

Medulla [9] = assay: Drug uptake in cynomolgus monkey medulla after 55 mins; format: ADME, tissue-based, Macaca fascicularis, Medulla of organ; conditions: in vivo; outline: as §1
Pons [10] = assay: Drug uptake in cynomolgus monkey pons after 55 mins; format: ADME, tissue-based, Macaca fascicularis; conditions: in vivo; outline: as §1
Caudate [11] = assay: Drug uptake in cynomolgus monkey caudate after 85 mins; format: ADME, tissue-based, Macaca fascicularis, Caudate nucleus; conditions: in vivo; outline: as §2
Occipital cortex [12] = assay: Drug uptake in cynomolgus monkey occipital cortex after 55 mins; format: ADME, tissue-based, Macaca fascicularis; conditions: in vivo; outline: as §1
Frontal cortex [13] = assay: Drug uptake in cynomolgus monkey frontal cortex in presence of citalopram after 115 mins; format: ADME, tissue-based, Macaca fascicularis; conditions: in vivo; outline: as §1
Pons [14] = assay: Drug uptake in cynomolgus monkey pons after 85 mins; format: ADME, tissue-based, Macaca fascicularis; conditions: in vivo; outline: as §2
Frontal cortex [15] = assay: Drug uptake in cynomolgus monkey frontal cortex after 85 mins; format: ADME, tissue-based, Macaca fascicularis; conditions: in vivo; outline: as §2
Medulla [16] = assay: Drug uptake in cynomolgus monkey medulla in presence of citalopram after 115 mins; format: ADME, tissue-based, Macaca fascicularis, Medulla of organ; conditions: in vivo; outline: as §1
Caudate [17] = assay: Drug uptake in cynomolgus monkey caudate in presence of citalopram after 115 mins; format: ADME, tissue-based, Macaca fascicularis, Caudate nucleus; conditions: in vivo; outline: as §1
Thalamus [18] = assay: Drug uptake in cynomolgus monkey thalamus after 85 mins; format: ADME, tissue-based, Macaca fascicularis; conditions: in vivo; outline: as §2
Frontal cortex [19] = assay: Drug uptake in cynomolgus monkey frontal cortex after 55 mins; format: ADME, tissue-based, Macaca fascicularis; conditions: in vivo; outline: as §1
Thalamus [20] = assay: Drug uptake in cynomolgus monkey thalamus after 55 mins; format: ADME, tissue-based, Macaca fascicularis; conditions: in vivo; outline: as §1
Putamen [21] = assay: Drug uptake in cynomolgus monkey putamen after 85 mins; format: ADME, tissue-based, Macaca fascicularis; conditions: in vivo; outline: as §2
Pons [22] = assay: Drug uptake in cynomolgus monkey pons in presence of citalopram after 115 mins; format: ADME, tissue-based, Macaca fascicularis; conditions: in vivo; outline: as §1
Putamen [23] = assay: Drug uptake in cynomolgus monkey putamen in presence of citalopram after 115 mins; format: ADME, tissue-based, Macaca fascicularis; conditions: in vivo; outline: as §1
Medulla [24] = assay: Drug uptake in cynomolgus monkey medulla after 85 mins; format: ADME, tissue-based, Macaca fascicularis, Medulla of organ; conditions: in vivo; outline: as §2
Midbrain [25] = assay: Drug uptake in cynomolgus monkey midbrain after 85 mins; format: ADME, tissue-based, Macaca fascicularis; conditions: in vivo; outline: as §2
Homo sapiens [26] = species on record: Homo sapiens; assay: Selectivity for human DAT to human SERT
Outline: (§3)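 Ratio of Ki at hDAT or hNET to Ki at hSERT. Ki values come from competition binding on transfected cell membranes: [125I]RTI-55 (MDCK-hDAT), [3H]nisoxetine (HEK-hNET) or [3H]citalopram (HEK-hSERT); 12 competitor concentrations from 10^-13 to 10^-5 M.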

[27] = biological target: Sodium-dependent serotonin transporter (Homo sapiens, UniProt P31645); assay: Displacement of [3H]citalopram from human SERT expressed in HEK293 cells; format: cell-based
Sodium-dependent serotonin transporter, sequence (P31645 whole entry): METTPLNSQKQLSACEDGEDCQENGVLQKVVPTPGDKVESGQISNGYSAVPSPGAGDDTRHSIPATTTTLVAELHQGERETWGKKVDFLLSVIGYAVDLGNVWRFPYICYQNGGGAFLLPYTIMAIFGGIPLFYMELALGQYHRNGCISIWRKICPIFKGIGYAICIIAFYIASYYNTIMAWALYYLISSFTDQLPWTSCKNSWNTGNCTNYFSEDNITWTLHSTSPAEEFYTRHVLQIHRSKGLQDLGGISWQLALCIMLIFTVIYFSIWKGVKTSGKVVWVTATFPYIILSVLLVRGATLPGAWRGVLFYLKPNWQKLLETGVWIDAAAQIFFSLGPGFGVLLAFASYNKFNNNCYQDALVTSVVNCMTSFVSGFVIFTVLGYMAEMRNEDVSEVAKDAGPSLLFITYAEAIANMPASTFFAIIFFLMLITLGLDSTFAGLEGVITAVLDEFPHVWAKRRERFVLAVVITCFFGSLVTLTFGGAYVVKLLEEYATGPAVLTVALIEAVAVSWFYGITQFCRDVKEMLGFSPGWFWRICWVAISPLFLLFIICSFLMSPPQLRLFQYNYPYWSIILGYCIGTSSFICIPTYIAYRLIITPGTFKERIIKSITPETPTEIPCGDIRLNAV
Outline: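 Membranes (30–70 µg protein) from HEK-293 cells stably expressing hSERT, grown in DMEM/10% FBS/Geneticin. Incubated 2 h at room temperature with [3H]citalopram in 53 mM Tris, 126 mM NaCl, 5.3 mM KCl, pH 7.9. Competitor: 12 concentrations, 10^-13 to 10^-5 M, in triplicate. Rapid filtration on GF/B with cold buffer washes; Ki averaged from ≥2 separate assays.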

[28] = biological target: Sodium-dependent noradrenaline transporter (Homo sapiens, UniProt P23975); assay: Displacement of [3H]nisoxetine from human NET t expressed in HEK293 cells; format: cell-based
Sodium-dependent noradrenaline transporter, sequence (P23975 whole entry): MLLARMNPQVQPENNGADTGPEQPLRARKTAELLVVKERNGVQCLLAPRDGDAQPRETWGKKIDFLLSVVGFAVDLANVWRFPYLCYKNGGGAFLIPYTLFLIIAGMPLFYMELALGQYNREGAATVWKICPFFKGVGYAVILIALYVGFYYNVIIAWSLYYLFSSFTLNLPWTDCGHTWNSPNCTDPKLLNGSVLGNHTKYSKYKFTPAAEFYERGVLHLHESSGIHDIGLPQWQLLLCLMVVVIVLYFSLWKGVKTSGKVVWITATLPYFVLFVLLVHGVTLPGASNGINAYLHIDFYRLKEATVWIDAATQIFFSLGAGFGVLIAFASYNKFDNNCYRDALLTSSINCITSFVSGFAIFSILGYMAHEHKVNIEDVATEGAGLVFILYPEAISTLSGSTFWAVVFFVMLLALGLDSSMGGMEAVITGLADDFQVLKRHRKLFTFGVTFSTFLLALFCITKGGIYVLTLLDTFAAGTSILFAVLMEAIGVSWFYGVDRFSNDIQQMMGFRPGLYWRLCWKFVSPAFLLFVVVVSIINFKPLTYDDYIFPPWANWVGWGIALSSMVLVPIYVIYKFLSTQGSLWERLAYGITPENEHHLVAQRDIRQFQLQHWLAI
Outline: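 Membranes (30–70 µg protein) from HEK-293 cells stably expressing hNET. Equilibrium with [3H]nisoxetine for 4 h at 4 °C in 53 mM Tris, 320 mM NaCl, 5.3 mM KCl, pH 7.4 at 4 °C. Competitor: 12 concentrations, 10^-13 to 10^-5 M, in triplicate. Ended by vacuum filtration through PEI-presoaked GF/B filters; Ki averaged from at least two assays, each in duplicate.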

[29] = biological target: Sodium-dependent dopamine transporter (Homo sapiens, UniProt Q01959); assay: Displacement of [125I]RTI-55 from human DAT expressed in MDCK cells; format: cell-based
Sodium-dependent dopamine transporter, sequence (Q01959 whole entry): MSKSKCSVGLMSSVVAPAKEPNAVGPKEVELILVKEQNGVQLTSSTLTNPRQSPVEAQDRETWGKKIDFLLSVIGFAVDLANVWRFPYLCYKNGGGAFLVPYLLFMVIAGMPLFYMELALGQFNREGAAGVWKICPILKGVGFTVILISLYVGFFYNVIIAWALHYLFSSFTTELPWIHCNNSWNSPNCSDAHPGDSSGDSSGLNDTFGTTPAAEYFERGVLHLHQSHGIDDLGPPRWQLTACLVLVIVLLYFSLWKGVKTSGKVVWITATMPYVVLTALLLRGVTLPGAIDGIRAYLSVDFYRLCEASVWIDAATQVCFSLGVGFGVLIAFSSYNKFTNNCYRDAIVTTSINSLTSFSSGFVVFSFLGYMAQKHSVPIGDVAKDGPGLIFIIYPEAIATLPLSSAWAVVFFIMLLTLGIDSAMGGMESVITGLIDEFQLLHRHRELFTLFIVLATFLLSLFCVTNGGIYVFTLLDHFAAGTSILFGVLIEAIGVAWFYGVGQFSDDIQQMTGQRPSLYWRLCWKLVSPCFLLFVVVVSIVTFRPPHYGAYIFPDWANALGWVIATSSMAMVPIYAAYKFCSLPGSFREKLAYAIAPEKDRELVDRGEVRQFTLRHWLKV
Outline: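 MDCK cells stably expressing hDAT, grown to confluency in DMEM with 10% FBS and Geneticin, harvested in PBS/0.53 mM EDTA. Membranes (30–70 µg protein) were incubated 1 h at room temperature with 2.0 nM [125I]RTI-55 in 42 mM sodium phosphate/320 mM sucrose, pH 7.4. Competitor: 12 concentrations, 10^-13 to 10^-5 M, in triplicate. Filtered through PEI-soaked GF/B filters; Ki averaged over ≥2 assays.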

Homo sapiens [30] = species on record: Homo sapiens; assay: Selectivity for human NET to human SERT; outline: as §3
Medulla [31] = assay: Drug uptake in cynomolgus monkey medulla after 45 mins; format: ADME, tissue-based, Macaca fascicularis, Medulla of organ; conditions: in vivo, 0.75 h; outline: as §1
Frontal cortex [32] = assay: Drug uptake in cynomolgus monkey frontal cortex in presence of citalopram after 85 mins; format: ADME, tissue-based, Macaca fascicularis; conditions: in vivo; outline: as §1
Medulla [33] = assay: Drug uptake in cynomolgus monkey medulla in presence of citalopram after 85 mins; format: ADME, tissue-based, Macaca fascicularis, Medulla of organ; conditions: in vivo; outline: as §1
Putamen [34] = assay: Drug uptake in cynomolgus monkey putamen after 45 mins; format: ADME, tissue-based, Macaca fascicularis; conditions: in vivo, 0.75 h; outline: as §1
Pons [35] = assay: Drug uptake in cynomolgus monkey pons after 45 mins; format: ADME, tissue-based, Macaca fascicularis; conditions: in vivo, 0.75 h; outline: as §1
Thalamus [36] = assay: Drug uptake in cynomolgus monkey thalamus in presence of citalopram after 85 mins; format: ADME, tissue-based, Macaca fascicularis; conditions: in vivo; outline: as §1
Putamen [37] = assay: Drug uptake in cynomolgus monkey putamen in presence of citalopram after 85 mins; format: ADME, tissue-based, Macaca fascicularis; conditions: in vivo; outline: as §1
Pons [38] = assay: Drug uptake in cynomolgus monkey pons in presence of citalopram after 85 mins; format: ADME, tissue-based, Macaca fascicularis; conditions: in vivo; outline: as §1
Thalamus [39] = assay: Drug uptake in cynomolgus monkey thalamus after 45 mins; format: ADME, tissue-based, Macaca fascicularis; conditions: in vivo, 0.75 h; outline: as §1
Occipital cortex [40] = assay: Drug uptake in cynomolgus monkey occipital cortex in presence of citalopram after 85 mins; format: ADME, tissue-based, Macaca fascicularis; conditions: in vivo; outline: as §1
Midbrain [41] = assay: Drug uptake in cynomolgus monkey midbrain after 45 mins; format: ADME, tissue-based, Macaca fascicularis; conditions: in vivo, 0.75 h; outline: as §1
Caudate [42] = assay: Drug uptake in cynomolgus monkey caudate in presence of citalopram after 85 mins; format: ADME, tissue-based, Macaca fascicularis, Caudate nucleus; conditions: in vivo; outline: as §1
Caudate [43] = assay: Drug uptake in cynomolgus monkey caudate after 45 mins; format: ADME, tissue-based, Macaca fascicularis, Caudate nucleus; conditions: in vivo, 0.75 h; outline: as §1
Occipital cortex [44] = assay: Drug uptake in cynomolgus monkey occipital cortex after 45 mins; format: ADME, tissue-based, Macaca fascicularis; conditions: in vivo, 0.75 h; outline: as §1
Midbrain [45] = assay: Drug uptake in cynomolgus monkey midbrain in presence of citalopram after 85 mins; format: ADME, tissue-based, Macaca fascicularis; conditions: in vivo; outline: as §1
Frontal cortex [46] = assay: Drug uptake in cynomolgus monkey frontal cortex after 45 mins; format: ADME, tissue-based, Macaca fascicularis; conditions: in vivo, 0.75 h; outline: as §1

CN([11CH3])Cc1cc(Br)ccc1Sc1ccc(CO)cc1N
Ratio (Thalamus [1]): 1.4 | Ratio (Caudate [2]): 1.4 | logD [3]: 2.63 | Ratio (Midbrain [4]): 2.4 | Ratio (Putamen [5]): 1.6 | Ratio (Midbrain [6]): 1.2 | Ratio (Occipital cortex [7]): 1.1 | Ratio (Occipital cortex [8]): 1.34 | Ratio (Medulla [9]): 2.3 | Ratio (Pons [10]): 2 | Ratio (Caudate [11]): 1.7 | Ratio (Occipital cortex [12]): 1.35 | Ratio (Frontal cortex [13]): 1 | Ratio (Pons [14]): 2.8 | Ratio (Frontal cortex [15]): 1.06 | Ratio (Medulla [16]): 1.1 | Ratio (Caudate [17]): 1 | Ratio (Thalamus [18]): 2.3 | Ratio (Frontal cortex [19]): 1 | Ratio (Thalamus [20]): 1.8 | Ratio (Putamen [21]): 2.4 | Ratio (Pons [22]): 1.23 | Ratio (Putamen [23]): 1.2 | Ratio (Medulla [24]): 2.6 | Ratio (Midbrain [25]): 3.24

CN(C)Cc1cc(I)ccc1Sc1ccc(CO)cc1N
Ratio Ki (Homo sapiens [26]): > 1000 | Ki [27]: 0.31 nM | Ki [28]: 467 nM | Ki [29]: > 2000 nM | Ratio Ki (Homo sapiens [30]): > 1000

CN(C)Cc1ccccc1Sc1ccc(CO)cc1N
logD [3]: 1.6 | Ratio Ki (Homo sapiens [26]): > 1000 | Ki [29]: > 1000 nM | Ratio Ki (Homo sapiens [30]): 532

CN(C)Cc1cc(F)ccc1Sc1ccc(CO)cc1N
Ratio Ki (Homo sapiens [26]): > 1000 | Ki [27]: 1.26 nM | Ki [28]: 618 nM | Ki [29]: > 2000 nM | Ratio Ki (Homo sapiens [30]): 490

CN([11CH3])Cc1cc(F)ccc1Sc1ccc(CO)cc1N
logD [3]: 2.06 | Ratio (Medulla [31]): 2 | Ratio (Frontal cortex [32]): 1 | Ratio (Medulla [33]): 1.1 | Ratio (Putamen [34]): 1.8 | Ratio (Pons [35]): 2 | Ratio (Thalamus [36]): 1.3 | Ratio (Putamen [37]): 1.2 | Ratio (Pons [38]): 1.4 | Ratio (Pons [14]): 2.8 | Ratio (Frontal cortex [15]): 1.04 | Ratio (Thalamus [39]): 1.9 | Ratio (Thalamus [18]): 2.3 | Ratio (Occipital cortex [40]): 1.04 | Ratio (Midbrain [41]): 2.3 | Ratio (Caudate [42]): 1.06 | Ratio (Caudate [43]): 1.6 | Ratio (Occipital cortex [44]): 1.3 | Ratio (Midbrain [45]): 1.2 | Ratio (Frontal cortex [46]): 1.06 | Ratio (Medulla [24]): 2.1 | Ratio (Midbrain [25]): 3.4

CN([11CH3])Cc1cc(I)ccc1Sc1ccc(CO)cc1N
Ratio (Thalamus [1]): 1.63 | Ratio (Caudate [2]): 1.8 | logD [3]: 1.82 | Ratio (Midbrain [4]): 2.4 | Ratio (Putamen [5]): 1.9 | Ratio (Midbrain [6]): 1.7 | Ratio (Occipital cortex [7]): 1.1 | Ratio (Occipital cortex [8]): 1.2 | Ratio (Medulla [9]): 2.5 | Ratio (Pons [10]): 1.9 | Ratio (Caudate [11]): 1.8 | Ratio (Occipital cortex [12]): 1.2 | Ratio (Frontal cortex [13]): 1 | Ratio (Pons [14]): 1.65 | Ratio (Frontal cortex [15]): 1.09 | Ratio (Medulla [16]): 1.6 | Ratio (Caudate [17]): 1.3 | Ratio (Thalamus [18]): 2.06 | Ratio (Frontal cortex [19]): 1 | Ratio (Thalamus [20]): 2 | Ratio (Putamen [21]): 2.3 | Ratio (Pons [22]): 1.5 | Ratio (Putamen [23]): 1.4 | Ratio (Medulla [24]): 2.4 | Ratio (Midbrain [25]): 3

CN(C)Cc1cc(Br)ccc1Sc1ccc(CO)cc1N
Ratio Ki (Homo sapiens [26]): 762 | Ki [27]: 0.29 nM | Ki [28]: 725 nM | Ki [29]: 221 nM | Ratio Ki (Homo sapiens [30]): > 2000
